Measured values taken from ChEMBL document CHEMBL4152211, “Discovery of novel Methylsulfonyl phenyl derivatives as potent human Cyclooxygenase-2 inhibitors with effective anticonvulsant action: Design, synthesis, in-silico, in-vitro and in-vivo evaluation” (Eur J Med Chem, 2018).
The source made the active and inactive calls. The rule behind the calls is not given here.

Assays:
[1] = target: T1, Prostaglandin G/H synthase 1 (Ovis aries) (UniProt P05979); test: Inhibition of ovine COX1 at 10 uM using arachidonic acid as substrate preincubated for 5 mins followed by substrate addition and measured after 2 mins by ADPH probe-based fluorescence assay relative to control
T1 sequence (whole entry): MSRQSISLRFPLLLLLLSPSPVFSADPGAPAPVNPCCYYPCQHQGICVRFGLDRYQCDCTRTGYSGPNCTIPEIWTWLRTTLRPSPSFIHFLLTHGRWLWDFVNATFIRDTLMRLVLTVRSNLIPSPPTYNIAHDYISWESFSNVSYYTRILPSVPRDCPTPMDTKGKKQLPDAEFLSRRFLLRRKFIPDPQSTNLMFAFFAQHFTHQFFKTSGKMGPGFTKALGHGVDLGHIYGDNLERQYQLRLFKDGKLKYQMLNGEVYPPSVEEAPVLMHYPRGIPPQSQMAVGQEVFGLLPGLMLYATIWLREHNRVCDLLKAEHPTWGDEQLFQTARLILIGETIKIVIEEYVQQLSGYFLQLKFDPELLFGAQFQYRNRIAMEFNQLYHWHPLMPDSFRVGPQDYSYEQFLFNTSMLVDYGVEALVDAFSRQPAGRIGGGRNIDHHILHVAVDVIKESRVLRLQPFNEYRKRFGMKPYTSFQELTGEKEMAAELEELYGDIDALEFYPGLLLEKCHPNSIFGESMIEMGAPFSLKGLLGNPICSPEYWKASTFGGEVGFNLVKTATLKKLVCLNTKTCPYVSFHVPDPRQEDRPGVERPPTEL
How it was run: (§1)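 Kit assay in 100 mM Tris-HCl pH 8.0. Enzyme, heme and inhibitor (DMSO stocks) are incubated 5 min at room temperature. ADPH is added, then arachidonic acid starts the reaction. After 2 min, fluorescence is read at ex 535/em 590 nm. Percent inhibition is taken versus the 100% activity well, background wells included. IC50 is derived from percentage inhibition, mean of three independent experiments.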

[2] = target: T2, Prostaglandin G/H synthase 2 (Homo sapiens) (UniProt P35354); test: Inhibition of human recombinant COX2 at 10 uM using arachidonic acid as substrate preincubated for 5 mins followed by substrate addition and measured after 2 mins by ADPH probe-based fluorescence assay relative to control; how it was run: as §1
T2 sequence (whole entry): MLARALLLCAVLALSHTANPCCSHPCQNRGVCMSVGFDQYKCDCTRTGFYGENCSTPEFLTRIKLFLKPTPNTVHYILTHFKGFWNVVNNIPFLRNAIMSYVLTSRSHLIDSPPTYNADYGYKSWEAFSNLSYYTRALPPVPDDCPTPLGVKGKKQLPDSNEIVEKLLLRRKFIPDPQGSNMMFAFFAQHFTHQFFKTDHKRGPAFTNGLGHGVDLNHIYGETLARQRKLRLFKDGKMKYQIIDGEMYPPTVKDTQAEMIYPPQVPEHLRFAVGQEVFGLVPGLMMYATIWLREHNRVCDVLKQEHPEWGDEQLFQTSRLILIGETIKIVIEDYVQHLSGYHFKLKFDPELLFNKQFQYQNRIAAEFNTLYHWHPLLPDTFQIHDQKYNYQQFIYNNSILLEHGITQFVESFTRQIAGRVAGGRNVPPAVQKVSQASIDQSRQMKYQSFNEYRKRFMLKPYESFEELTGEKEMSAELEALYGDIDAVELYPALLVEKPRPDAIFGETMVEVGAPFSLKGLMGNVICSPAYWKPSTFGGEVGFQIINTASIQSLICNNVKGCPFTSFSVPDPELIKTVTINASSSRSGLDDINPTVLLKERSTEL

[3] = target: T3, Prostaglandin G/H synthase 2 (Homo sapiens, UniProt P35354); test: Inhibition of human recombinant COX2 using arachidonic acid as substrate preincubated for 5 mins followed by substrate addition and measured after 2 mins by ADPH probe-based fluorescence assay; how it was run: as §1
T3 sequence (P35354 whole entry): T2 sequence (whole entry)

[4] = system: Mus musculus; test: Anticonvulsant activity in Swiss albino mouse assessed as protection against subcutaneous pentylenetetrazole-induced seizures at 30 mg/kg, ip administered 0.5 hrs prior to PTZ challenge and measured after 30 mins; assay type: functional
How it was run: (§2)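 Male Swiss Albino mice (25–30 g), 6 per group, dosed i.p. with drugs in sterile saline, then challenged with PTZ 85 mg/kg s.c. (CD97), given at 10 ml/kg, 0.5 h or 4 h later. Each animal is observed singly for seizures. Protection is scored as protected/total animals.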

[5] = system: Mus musculus; test: Anticonvulsant activity in Swiss albino mouse assessed as protection against subcutaneous pentylenetetrazole-induced seizures at 100 mg/kg, ip administered 0.5 hrs prior to PTZ challenge and measured after 30 mins; assay type: functional; how it was run: as §2
[6] = system: Mus musculus; test: Anticonvulsant activity in Swiss albino mouse assessed as protection against subcutaneous pentylenetetrazole-induced seizures at 5 mg/kg, ip administered 6 hrs prior to PTZ challenge and measured after 30 mins; assay type: functional; conditions: in the assay text read “30 mg/kg” for “5 mg/kg”
How it was run: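 Mice get a single i.p. dose, then PTZ 85 mg/kg s.c. at 0.5, 1, 2, 3, 4 or 6 h after dosing. Seizure protection is recorded at each interval as percentage of six Swiss Albino mice protected.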

[7] = system: Rattus norvegicus; test: Antiepileptic activity in rat model of PTZ-induced epileptiogenesis kindling model assessed as decrease of seizure severity at 30 mg/kg, ip measured up to 28 days; assay type: functional, organism-based
How it was run: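 Adult male Wistar rats receive PTZ 40 mg/kg i.p. on alternate days for 28 days plus daily i.p. treatment. After each PTZ injection, rats are observed singly for 45 min and scored on the revised Racine scale (stages to 6). Group mean score per week, ±S.D. Statistics are repeated-measures ANOVA with Tukey's test.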

[8] = system: Rattus norvegicus; test: Anxiolytic activity in ip dosed PTZ-kindled Wistar rat assessed as time spent in light zone by light-dark test (reference value: 3.05 +/- 1.25%); assay type: functional
[9] = system: Rattus norvegicus; test: Toxicity in Wistar rat assessed as lymphocyte level at 200 mg/kg, po for 14 days (reference value: 77.33 +/- 2.08%); assay type: organism-based; conditions: in vivo, 336 h
[10] = system: Rattus norvegicus; test: Toxicity in Wistar rat assessed as monocyte level at 200 mg/kg, po for 14 days (reference value: 2.67 +/- 0.58%); assay type: organism-based; conditions: in vivo, 336 h
[11] = system: Rattus norvegicus; test: Toxicity in Wistar rat assessed as RBC level at 200 mg/kg, po for 14 days (reference value: 8.19 +/- 0.648 10^6/mm3); assay type: organism-based; conditions: in vivo, 336 h
[12] = system: Rattus norvegicus; test: Toxicity in Wistar rat assessed as effect on total bilirubin level at 200 mg/kg, po for 14 days; assay type: organism-based; conditions: in vivo, 336 h
How it was run: (§3)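 Normal Wistar rats are given 200 mg/kg orally for 14 days, with vehicle-treated controls. Serum liver markers (SGOT, SGPT, ALP, total protein, total bilirubin) and renal markers (urea, creatinine, uric acid) are then measured, mean ± S.D.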

[13] = system: Rattus norvegicus; test: Toxicity in Wistar rat assessed as effect on SGOT level at 200 mg/kg, po for 14 days; assay type: organism-based; conditions: in vivo, 336 h; how it was run: as §3
[14] = system: Rattus norvegicus; test: Toxicity in Wistar rat assessed as effect on uric acid level at 200 mg/kg, po for 14 days; assay type: organism-based; conditions: in vivo, 336 h; how it was run: as §3
[15] = system: Rattus norvegicus; test: Toxicity in Wistar rat assessed as effect on sodium level at 200 mg/kg, po for 14 days; assay type: organism-based; conditions: in vivo, 336 h
[16] = system: Rattus norvegicus; test: Toxicity in Wistar rat assessed as effect on chloride level at 200 mg/kg, po for 14 days; assay type: organism-based; conditions: in vivo, 336 h

Q: `Cc1ccc(NC(=S)NNC(=O)Nc2ccc(S(C)(=O)=O)cc2)cc1` was tested. Which inhibition [1] did it give?
A: inactive

Q: What about the inhibition [2] of the same molecule?
A: 75%

Q: What about the IC50 [3] of the same molecule?
A: 2150 nM

Q: What about the Activity [4] of the same molecule?
A: 83%

Q: And the Activity [5]?
A: 67%

Q: What about the Activity [6] of the same molecule?
A: 67%

Q: And the Activity [7]?
A: Active

Q: And the Activity [8]?
A: 13.3%

Q: And the Activity [9]?
A: 73%

Q: What about the Activity [10] of the same molecule?
A: 2.5%

Q: And the Activity [11]?
A: 7.34 ×10⁶ /mm3

Q: What about the Activity [12] of the same molecule?
A: Non-Toxic

Q: What about the Activity [13] of the same molecule?
A: Non-Toxic

Q: And the Activity [14]?
A: Non-Toxic

Q: What about the Activity [15] of the same molecule?
A: Non-Toxic

Q: What about the Activity [16] of the same molecule?
A: Non-Toxic
